Source: ChEMBL document CHEMBL4823320, “SAR of novel benzothiazoles targeting an allosteric pocket of DENV and ZIKV NS2B/NS3 proteases” (Bioorg Med Chem, 2021)

How the values were obtained:
[1] = biological target: Genome polyprotein (dengue virus type 2) (UniProt P29990); assay: Inhibition of DENV2 NS2B-NS3 protease expressed in Escherichia coli BL21(DE3) using Boc-Gly-Arg-Arg-AMC as substrate at 20 uM by FRET assay
Outline: (§1)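 His-tagged NS2B/NS3 protease, purified by Ni affinity and size exclusion, in 50 mM Tris pH 9.0, 20% glycerol, 1 mM CHAPS with 100 µM Boc-Gly-Arg-Arg-AMC. Fluorescence is read every 30 s for 10 min at 25 °C. Percent inhibition is at a single inhibitor concentration of 20, 100 or 200 µM; ≥3 independent measurements.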

Nonstructural protein 3 = Nonstructural protein 3 (Zika virus, UniProt A0A024AXB9); assay: Inhibition of ZIKV NS2B-NS3 protease expressed in Escherichia coli BL21(DE3) using Boc-Gly-Arg-Arg-AMC as substrate by FRET assay
Outline: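 His-tagged ZIKV NS2B/NS3 protease in 50 mM Tris pH 9.0, 20% glycerol, 1 mM CHAPS with 100 µM Boc-Gly-Arg-Arg-AMC. Dilution series 0.01–100 µM, read every 30 s for 10 min at 25 °C. IC50 from a four-parameter fit of hydrolysis rate; mean ± SD of ≥3 independent measurements.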

Genome polyprotein = Genome polyprotein (dengue virus type 2, UniProt P29990); assay: Inhibition of DENV2 NS2B-NS3 protease expressed in Escherichia coli BL21(DE3) using Boc-Gly-Arg-Arg-AMC as substrate by FRET assay
Outline: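 Recombinant His-tagged NS2B/NS3 protease, expressed in E. coli BL21-Gold (DE3) (1 mM IPTG, 20 °C, 16 h) and purified by Ni affinity and size exclusion. Assayed in 50 mM Tris pH 9.0, 20% glycerol, 1 mM Chaps, with 100 μM Boc-Gly-Arg-Arg-AMC. Fluorescence read every 30 s for 10 min at 25 °C; inhibitor 0.01–100 μM. IC50 from a four-parameter fit of hydrolysis rate; ≥3 independent experiments.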

[2] = biological target: Nonstructural protein 3 (Zika virus) (UniProt A0A024AXB9); assay: Inhibition of ZIKV NS2B-NS3 protease expressed in Escherichia coli BL21(DE3) using Boc-Gly-Arg-Arg-AMC as substrate at 20 uM by FRET assay; outline: as §1
[3] = Chemical stability of compound in tris assay buffer at pH 9 measured after 90 mins by HPLC/MS analysis; type: physicochemical; details: pH 9, 1.5 h
Outline: (§2)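 Compound incubated in protease assay buffer (Tris pH 9.0) under simulated assay conditions and analysed by HPLC/MS after 15 min, 90 min and 20 h. Stability is the compound peak integral in the 210 nm UV trace as a proportion of the total integral.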

[4] = biological target: T1, Sortase A (Staphylococcus aureus) (UniProt Q9S446); assay: Inhibition of staphylococcus aureus Sortase A protease assessed as residual enzyme activity at 20 uM by FRET assay relative to control
T1 sequence (whole entry): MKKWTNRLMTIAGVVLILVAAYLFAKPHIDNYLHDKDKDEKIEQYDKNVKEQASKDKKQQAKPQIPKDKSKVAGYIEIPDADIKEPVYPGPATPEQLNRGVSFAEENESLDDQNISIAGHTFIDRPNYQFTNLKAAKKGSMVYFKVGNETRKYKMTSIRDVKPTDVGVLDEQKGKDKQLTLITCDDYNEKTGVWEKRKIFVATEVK
Outline: (§3)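 Compound at 20 µM, read every 30 s for 10 min at 25 °C. Residual activity is relative to DMSO control; mean ± SD, ≥3 independent measurements.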

[5] = Inhibition of Rhodesain (unknown origin) assessed as residual enzyme activity at 20 uM by FRET assay relative to control
Outline: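 Compound at 20 µM, fluorescence read every 30 s for 10 min at 25 °C. Residual activity is relative to DMSO control; mean ± SD, ≥3 independent measurements.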

[6] = Chemical stability of compound in tris assay buffer at pH 9 measured after 20 hrs by HPLC/MS analysis; type: physicochemical; details: pH 9, 20 h; outline: as §2
[7] = Chemical stability of compound in cell culture conditions at pH 7.4 HEPES buffer measured after 90 mins by HPLC/MS analysis; type: physicochemical; details: read-out: Stabilty
Outline: (§4)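 Compound incubated under simulated cell-assay conditions (HEPES pH 7.4) and analysed by HPLC/MS after 15 min, 90 min and 20 h. Stability is the compound peak integral in the 210 nm UV trace as a fraction of the total integral.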

[8] = Chemical stability of compound in cell culture conditions at pH 7.4 HEPES buffer measured after 20 hrs by HPLC/MS analysis; type: physicochemical; details: read-out: Stabilty; outline: as §4
[9] = Chemical stability of compound in tris assay buffer at pH 9 measured after 15 mins by HPLC/MS analysis; type: physicochemical; details: pH 9, 0.25 h; outline: as §2
[10] = test system: Severe acute respiratory syndrome coronavirus 2; assay: Inhibition of SARS-CoV-2 Main protease assessed as residual enzyme activity at 20 uM by FRET assay relative to control
Outline: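 Compound at 20 μM; fluorescence read every 30 s for 10 min at 25 °C. Residual activity expressed relative to DMSO control; mean of ≥3 independent measurements.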

[11] = biological target: Chymotrypsin (Homo sapiens) (UniProt Q99895+P17538+P40313+Q6GPI1); assay: Inhibition of Chymotrypsin (unknown origin) assessed as residual enzyme activity at 20 uM by FRET assay relative to control; type: protein assay
Outline: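 α-Chymotrypsin in 50 mM Tris pH 8.0, 100 mM NaCl with Succ-Leu-Tyr-AMC. Compound at 20 µM, read every 30 s for 10 min at 25 °C. Residual activity is relative to DMSO control; mean ± SD, ≥3 independent measurements.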

Trypsin (Homo sapiens) = Trypsin (Homo sapiens) (UniProt P07477+P07478+P35030); assay: Inhibition of Trypsin (unknown origin) assessed as residual enzyme activity at 20 uM by FRET assay relative to control; type: protein assay
Outline: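 Trypsin in 50 mM Tris pH 8.0, 100 mM NaCl, 5 mM EDTA with 40 µM Z-Phe-Arg-AMC. Compound at 20 µM, read every 30 s for 10 min at 25 °C. Residual activity is relative to DMSO control; mean ± SD, ≥3 independent measurements.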

[12] = Chemical stability of compound in cell culture conditions at pH 7.4 HEPES buffer measured after 15 mins by HPLC/MS analysis; type: physicochemical; details: read-out: Stabilty; outline: as §4
[13] = biological target: Prothrombin (Homo sapiens) (UniProt P00734); assay: Inhibition of Thrombin (unknown origin) assessed as residual enzyme activity at 20 uM by FRET assay relative to control; outline: as §3
[14] = biological target: Urokinase-type plasminogen activator (Homo sapiens) (UniProt P00749); assay: Inhibition of Urokinase plasminogen activator (unknown origin) assessed as residual enzyme activity at 20 uM by FRET assay relative to control
Outline: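 Urokinase plasminogen activator in 50 mM Tris pH 7.4, 50 mM NaCl, 0.5 mM EDTA with 240 µM Z-Gly-Gly-Arg-AMC. Compound at 20 µM, read every 30 s for 10 min at 25 °C. Residual activity is relative to DMSO control; mean ± SD, ≥3 independent measurements.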

| Structure (SMILES) | inhibition [1] | IC50 (Nonstructural protein 3) | IC50 (Genome polyprotein) | also measured |
| --- | --- | --- | --- | --- |
| Cc1ccc(S(=O)(=O)N[C@@H](Cc2ccccc2)C(=O)Nc2nc3cc(O)c(O)cc3s2)cc1 | 33% | 3.66 µM |  |  |
| O=C(C[C@H](NC(=O)c1ccccc1)C(=O)Nc1nc2cc(O)c(O)cc2s1)Nc1ccccc1 |  | 5.48 µM | 9.95 µM |  |
| O=C(Nc1nc2cc(O)c(O)cc2s1)C(c1ccc(O)cc1)c1ccc(O)cc1 | 45% |  |  | inhibition [2]: 54% |
| O=C(Nc1ccccc1)[C@@H]1CCCN1C(=O)c1cc2c(O)cc(O)cc2o1 |  | 20.1 µM | 27.7 µM |  |
| Cc1ccc(S(=O)(=O)N[C@H](C(=O)Nc2nc3cc(O)c(O)cc3s2)C(C)(C)C)cc1 | 44% | 5.74 µM |  |  |
| Cc1ccc(S(=O)(=O)N[C@@H](C)C(=O)Nc2nc3cc(O)c(O)cc3s2)cc1 | 39% | 6.48 µM |  |  |
| O=C(Nc1ccccc1)[C@@H]1CCCN1C(=O)c1cc2cc(O)c(O)cc2s1 |  | 3.43 µM | 4.01 µM |  |
| O=C(Nc1ccccc1)c1cc2cc(O)c(O)cc2[nH]1 |  | 3.44 µM | 6.9 µM |  |
| O=C(Nc1nc2cc(O)c(O)cc2s1)c1ccccc1 |  | 9.19 µM | 27 µM | Stabilty [3]: 61%; Activity [4]: 57%; Activity [5]: 91%; Stabilty [6]: 83%; remaining at 1.5 h [7]: 95%; remaining at 20 h [8]: 95%; Stabilty [9]: 67%; Activity [10]: 90%; Activity [11]: 77%; Activity (Trypsin (Homo sapiens)): 80%; remaining at 0.25 h [12]: 95%; Activity [13]: 75%; Activity [14]: 100% |
| O=C(Nc1ccccc1)[C@@H]1CCCN1C(=O)c1cc2cc(O)c(O)cc2[nH]1 | 36% |  |  | inhibition [2]: 44% |
| O=C(Nc1nc2cc(O)c(O)cc2s1)c1ccc(-c2ccccc2)cc1 |  | 1.22 µM | 7.8 µM |  |
| Cc1ccc(S(=O)(=O)N2CCC[C@@H]2C(=O)Nc2nc3cc(O)c(O)cc3s2)cc1 |  |  |  | Activity [4]: 83%; Activity [5]: 93%; Activity [10]: 94%; Activity [11]: 100%; Activity (Trypsin (Homo sapiens)): 96%; Activity [13]: 97%; Activity [14]: 100% |
| O=C(Nc1nc2ccc([N+](=O)[O-])cc2s1)c1ccc(I)cc1 | 36% |  |  | inhibition [2]: 49% |
| CC[C@H](C)[C@H](NS(=O)(=O)c1ccc(C)cc1)C(=O)Nc1nc2cc(O)c(O)cc2s1 | 33% | 5.35 µM |  |  |
| O=C(Nc1ccccc1)[C@@H]1CCCCN1C(=O)c1cc2cc(O)c(O)cc2o1 |  | 2.9 µM | 4.73 µM | Activity [4]: 74%; Activity [5]: 90%; Activity [10]: 57%; Activity [11]: 77%; Activity (Trypsin (Homo sapiens)): 95%; Activity [13]: 93%; Activity [14]: 94% |
| O=C(Nc1nc2cc(O)c(O)cc2s1)C(c1ccc(Cl)cc1)c1ccc(Cl)cc1 | 58% | 0.96 µM |  |  |
| CCN(CC)C(=O)C[C@H](NC(=O)c1ccccc1)C(=O)Nc1nc2cc(O)c(O)cc2s1 | 16% |  |  | inhibition [2]: 13% |
| O=C(Nc1nc2cc(O)c(O)cc2s1)c1ccc(Cl)c(Cl)c1 |  |  | 4.86 µM | inhibition [2]: 39% |

| Structure (SMILES) | inhibition [1] | IC50 (Nonstructural protein 3) | IC50 (Genome polyprotein) | also measured |
| --- | --- | --- | --- | --- |
| O=C(Nc1ccccc1)c1cc2cc(O)c(O)cc2s1 |  | 1.59 µM | 2.73 µM |  |
| O=C(Nc1ccccc1)[C@@H]1CCCN1C(=O)c1cc2cc(O)c(O)cc2o1 |  | 2.43 µM | 6.43 µM | Stabilty [3]: 83%; Activity [4]: 81%; Activity [5]: 93%; Stabilty [6]: 83%; remaining at 1.5 h [7]: 95%; remaining at 20 h [8]: 95%; Stabilty [9]: 83%; Activity [10]: 99%; Activity [11]: 78%; Activity (Trypsin (Homo sapiens)): 88%; remaining at 0.25 h [12]: 95%; Activity [13]: 81%; Activity [14]: 82% |
| Cc1ccc(S(=O)(=O)N[C@H](C)C(=O)Nc2nc3cc(O)c(O)cc3s2)cc1 | 14% |  |  | inhibition [2]: 26% |
| O=C(Nc1nc2cc(O)c(O)cc2s1)c1ccc(Cl)cc1 |  | 6.66 µM | 5.97 µM |  |
| O=C(Nc1ccccc1)[C@@H]1CCCN1C(=O)c1cnc2cc(O)c(O)cc2c1 | 23% |  |  | inhibition [2]: 44% |
| O=C(N[C@@H](Cc1ccc(O)cc1)C(=O)Nc1nc2cc(O)c(O)cc2s1)c1ccccc1 | 63% | 4.59 µM |  |  |
| O=C(CN(C(=O)c1ccccc1)c1ccccc1)Nc1nc2cc(O)c(O)cc2s1 | 56% | 2.07 µM |  |  |
| Cc1ccc(C(=O)Nc2nc3cc(O)c(O)cc3s2)cc1 |  | 15.4 µM | 6.39 µM |  |
| O=C(Nc1ccc(I)cc1)c1nc2cc(O)c(O)cc2s1 |  | 1.3 µM | 2.48 µM |  |
| O=[N+]([O-])c1ccc2nc(NC(=S)Nc3ccc(I)cc3)sc2c1 |  | 6.51 µM | 11.2 µM |  |
| O=C(CCNC(=O)c1ccccc1)Nc1nc2cc(O)c(O)cc2s1 | 23% |  |  | inhibition [2]: 38% |
| O=C(Nc1ccccc1)c1nc2cc(O)c(O)cc2s1 |  | 9.19 µM | 27 µM | Stabilty [3]: 94%; Stabilty [6]: 88%; remaining at 1.5 h [7]: 95%; remaining at 20 h [8]: 95%; Stabilty [9]: 95%; remaining at 0.25 h [12]: 95% |
| O=C(O)C[C@H](NC(=O)c1ccccc1)C(=O)Nc1nc2cc(O)c(O)cc2s1 | 32% |  |  | inhibition [2]: 45% |
| O=C(Nc1ccccc1)[C@@H]1CCCN1C(=O)c1ccc2cc(O)c(O)cc2c1 | 9% |  |  | inhibition [2]: 42% |
| O=C(Nc1ccccc1)[C@@H]1CCCN1C(=O)c1nc2cc(O)c(O)cc2s1 |  | 4 µM | 11.6 µM |  |
| Cc1ccc(S(=O)(=O)NC(CSCc2ccccc2)C(=O)Nc2nc3cc(O)c(O)cc3s2)cc1 (single isomer, unassigned) | 57% | 2.13 µM |  |  |
| O=C(Nc1ccccc1)c1cnc2cc(O)c(O)cc2c1 |  | 6.38 µM | 3.63 µM |  |
